The results in this text go back to ChEMBL document CHEMBL4673206, “Truncated Latrunculins as Actin Inhibitors Targeting Plasmodium falciparum Motility and Host Cell Invasion” (J Med Chem, 2016).

Data set [1] is described as follows: Inhibition of actin polymerisation in trophozoite-stage of plasmodium falciparum infected in human erythrocytes assessed as parasite growth inhibition measured after 72 hrs by SYBR dye based FACSort flow cytometry analysis. The data set is classed as cell-based. Put shortly: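 Mature pigmented trophozoites at 0.1% parasitemia, 2% hematocrit, exposed to compound over two invasion cycles for 72 h at 37°C. Fixed with 0.25% glutaraldehyde for 1 h at room temperature, washed, stained with SYBR green, and counted by flow cytometry. Triplicate wells.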

A short description of data set [2]: Selectivity index, ratio of CC50 for cytotoxicity against human HepG2 cells to EC50 for inhibition of actin polymerisation in trophozoite-stage of plasmodium falciparum. The data set is classed as toxicity, cell-based. As to conditions: read-out: Ratio CC50/EC50.
For another data set, the system named is HepG2. Kind of data set: Cytotoxicity against human HepG2 cells assessed as reduction in cell viability incubated for 24 hrs by resazurin staining based assay. The settings on record: hepg2, 24 h. Put shortly: (§1)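 HEK293 and HepG2 seeded at 3000 and 5000 cells/well in DMEM with 10% FBS and left to attach 24 h (37°C, 5% CO2). Compounds added as a 1:3 serial dilution from 100 µM top concentration (0.5% DMSO final, 5% FBS final) for 24 h. Resazurin 10 µM added, 3 h, fluorescence at 560/590. Viability normalised to untreated and 100 µM tamoxifen wells; triplicate wells.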

The nature of data set [3]: Selectivity index, ratio of CC50 for cytotoxicity against human HEK293 cells to EC50 for inhibition of actin polymerisation in trophozoite-stage of plasmodium falciparum. The data set is classed as toxicity, cell-based. As to conditions: read-out: Ratio CC50/EC50.
Data set [4] is described as follows: Inhibition of actin polymerisation in Toxoplasma gondii RH infected in human HFF cells assessed as reduction in invasion incubated for 20 mins prior to infection in HFF cells followed by 1 hr incubation under 5% CO2 and subsequent incubation for 72 hrs in DMEM medium 5% CO2 by crystal violet staining based analysis.
The next data set concerns HEK293. Kind of data set: Cytotoxicity against HEK293 cells assessed as reduction in cell viability incubated for 24 hrs by resazurin staining based assay. As to conditions: human, hek293, 24 h. Put shortly:
as §1
Background: Resazurin is reduced to fluorescent resorufin, in cell work by metabolically active cells.

Data set [5] has as its system G-actin polymerization. Kind of data set: Inhibition of KMEI-induced pyrene-labelled G-actin polymerization (unknown origin) at 10 uM preincubated for 1 min followed by KMEI addition and measured at 15 secs interval for 90 mins by spectrofluorimetric analysis relative to control. As to conditions: human, time 91 min. Put shortly: (§2)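 Converted to Mg2+ form with EGTA/MgCl2 for 2 min at room temperature; final actin 2.5 µM. Compound in DMSO added for 1 min, then polymerisation started with KMEI (50 mM KCl, 10 mM imidazole pH 7, 1 mM MgCl2, 1 mM EGTA). Fluorescence ex 365/em 407 nm read every 15 s for 90 min; triplicate.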

Data set [6] relates to G-actin polymerization. Kind of data set: Inhibition of KMEI-induced pyrene-labelled G-actin polymerization (unknown origin) at 100 uM preincubated for 1 min followed by KMEI addition and measured at 15 secs interval for 90 mins by spectrofluorimetric analysis relative to control. The settings on record: human, time 91 min. Put shortly: as §2

For orientation: EC50 means the concentration that produces a half-maximal response. As to `COc1ccc(CN2C(=O)SC[C@H]2C2(OC)CC(O)CCO2)cc1` (stereo not given in full), in data set [1], the EC50 was > 100 µM.
Consider `COc1ccc(CN2C(=O)SC[C@H]2C2(OC)CC(OC(=O)c3ccc(I)cc3)CCO2)cc1` (mixture of isomers), for which the EC50 in data set [1] came to 49 µM.
Take `COc1ccc(CN2C(=O)SC[C@H]2C2(OC)CC(OC(=O)c3cc(C)ccc3-c3cccs3)CCO2)cc1` (mixture of isomers): the half-maximal effective concentration (EC50) in data set [1] amounted to 10 µM.
The same measure, in the same setting: in the case of `COc1ccc(CN2C(=O)SC[C@H]2C2(OC)CC(OC(=O)c3ccco3)CCO2)cc1` (mixture of isomers) it was 62 µM; in that of `COc1ccc(CN2C(=O)SC[C@H]2C2(OC)CC(OC(=O)c3ccc(C)cc3-c3ccccc3)CCO2)cc1` (mixture of isomers), 13 µM.
By CC50 is commonly meant the concentration that lowers cell viability or growth by half. Turning to `CCCCC(=O)OC1CCOC(OC)([C@@H]2CSC(=O)N2Cc2ccc(OC)cc2)C1` (mixture of isomers), the selectivity ratio in data set [2] and in data set [3] was 1 in each case. Further, the 50% cytotoxic concentration (CC50) in the data set on HepG2 is 111 µM; in the data set with HEK293, 103 µM. The figures for the concentration for a half-maximal effect (EC50) in data set [4] and in data set [1] were > 100 µM and 66 µM, respectively.
Turning to `COc1ccc(CN2C(=O)SC[C@H]2C2(OC)CC(OC(=O)c3cccc(I)c3)CCO2)cc1` (mixture of isomers), the concentration giving a half-maximal response (EC50) in data set [1] worked out at 49 µM.
The term inhibition denotes how much of the control response was suppressed. A low value points to little suppression. On to `COc1ccc(CN2C(=O)SC[C@H]2C2(OC)CC(OC(=O)c3ccccc3C3=CCCCC3)CCO2)cc1` (mixture of isomers), for which the selectivity ratio in data set [2] amounted to 15; in data set [3] it was 14. In addition, the CC50 in the data set on HepG2 is 123 µM; in the data set on HEK293 it was 109 µM. In the data set with G-actin polymerization [5], the inhibition at 1.5 h, 10 µM is < 10%. Moreover, the figures for the EC50 in data set [4] and in data set [1] were 16 µM and 7 µM, respectively. Also, the inhibition at 1.5 h, 100 µM in the data set on G-actin polymerization [6] was < 10%.
Consider `COc1ccc(CN2C(=O)SC[C@H]2C2(OC)CC(OC(=O)c3ccccc3-c3cccc4ccccc34)CCO2)cc1` (mixture of isomers), for which the values for the selectivity ratio in data set [2] and in data set [3] were 15 and 17, respectively. In addition, the half-maximal cytotoxic concentration (CC50) with HepG2 was 90 µM; with HEK293, 99 µM. For the same compound, in the data set with G-actin polymerization [5], the inhibition at 1.5 h, 10 µM is < 10%. For the same compound, the figures for the EC50 in data set [4] and in data set [1] were 16 µM and 7 µM, respectively. For the same compound, the inhibition at 1.5 h, 100 µM in the data set with G-actin polymerization [6] is < 10%.
Consider `COc1ccc(CN2C(=O)SC[C@H]2C2(OC)CC(OC(=O)c3ccccc3I)CCO2)cc1` (mixture of isomers), for which, in the data set with G-actin polymerization [5], the inhibition at 1.5 h, 10 µM was < 10%. Also, the inhibition at 1.5 h, 100 µM in the data set with G-actin polymerization [6] was < 10%. For the same compound, the EC50 in data set [1] was determined as 17 µM.
For `CCC/C=C/c1ccccc1C(=O)OC1CCOC(OC)([C@@H]2CSC(=O)N2Cc2ccc(OC)cc2)C1` (mixture of isomers), in data set [1], the EC50 worked out at 49 µM.
Take `COc1ccc(CN2C(=O)SC[C@H]2C2(OC)CC(OC(=O)C3CCCC3)CCO2)cc1` (mixture of isomers): the 50% effective concentration (EC50) in data set [4] was > 100 µM; in data set [1], 66 µM.
As to `COc1ccc(CN2C(=O)SC[C@H]2C2(OC)CC(OC(=O)c3ccc(-c4cccs4)cc3)CCO2)cc1` (mixture of isomers), the concentration for a half-maximal effect (EC50) in data set [1] came out at 24 µM.
With `COc1ccc(CN2C(=O)SC[C@H]2C2(OC)CC(OC(=O)c3ccccc3)CCO2)cc1` (mixture of isomers), in data set [1], the EC50 is 31 µM.
With `COc1ccc(CN2C(=O)SC[C@H]2C2(OC)CC(OC(=O)c3ccc(C)cc3-c3cccs3)CCO2)cc1` (mixture of isomers), the EC50 in data set [1] stood at 15 µM.
As to `COc1ccc(CN2C(=O)SC[C@H]2C2(OC)CC(OC(=O)c3ccccc3-c3cccs3)CCO2)cc1` (mixture of isomers), in the data set on G-actin polymerization [5], the inhibition at 1.5 h, 10 µM is < 10%. Moreover, the half-maximal effective concentration (EC50) in data set [4] is 19 µM; in data set [1], 7 µM. Moreover, the inhibition at 1.5 h, 100 µM in the data set with G-actin polymerization [6] was < 10%.
For the compound `COc1ccc(CN2C(=O)SC[C@H]2C2(OC)CC(OC(=O)c3cccc(-c4cccs4)c3)CCO2)cc1` (mixture of isomers), the half-maximal effective concentration (EC50) in data set [1] came to 18 µM.
On to `C/C1=C/C(=O)O[C@@H]2C[C@@H](CC[C@H](C)/C=C\CC1)O[C@@](O)([C@@H]1CSC(=O)N1)C2` [LATRUNCULIN B], for which, in the data set with G-actin polymerization [5], the inhibition at 1.5 h, 10 µM was found to be 100%. In the data set on G-actin polymerization [6], this compound displayed an inhibition at 1.5 h, 100 µM of 100%. Besides, the EC50 in data set [1] came out at 44 µM.
